Assay [1] can be described thus: Channel opening activity at KATP channel in Wistar rat endothelium-denuded aortic ring assessed as relaxation of KCl-induced contraction. The format is tissue-based. The note with it: Aorta. The procedure, abridged: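 Thoracic aortic rings (3–4 mm, endothelium-free) from adult fed rats, 37 °C, O2/CO2 95/5 gassed; isometric tension. After 60 min equilibration, contracted with 30 mM KCl; once stable, drug added cumulatively to maximal relaxation or 300 µM. Relaxation as % of KCl contraction; EC50 (50% inhibition of plateau) from dose–response curves; mean ± SEM (n).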

Assay [2] is filed under the species Rattus norvegicus. Briefly: Channel opening activity at KATP channel in Wistar rat pancreatic islets assessed as glucose-induced residual insulin secretion at 10 uM after 90 mins by radioimmunology. An outline of the steps:
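Islets from adult fed rats, groups of 10, preincubated 30 min at 37 °C in bicarbonate salt medium with 2.8 mM glucose, 0.5% dialyzed albumin, O2/CO2 gassed. Then incubated 90 min at 37 °C with 16.7 mM glucose plus drug. Insulin by radioimmunoassay against rat insulin standard; expressed as % of drug-free 16.7 mM glucose control; mean ± SEM (n).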

The species named for assay [3] is Rattus norvegicus. Briefly: Channel opening activity at KATP channel in Wistar rat pancreatic islets assessed as glucose-induced residual insulin secretion at 1 uM after 90 mins by radioimmunology.
The species entered for assay [4] is Rattus norvegicus. Briefly: Channel opening activity at KATP channel in Wistar rat pancreatic islets assessed as increase in rubidium outflow at 10 uM by scintillation counting in presence of glibenclamide. The procedure, abridged: (§1)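 Groups of 100 islets from adult fed rats loaded 60 min at 37 °C with 86Rb in bicarbonate medium with 16.7 mM glucose and 0.5% albumin, washed three times, then perifused at 1.0 mL/min. Effluent collected in 1-min fractions from min 31 to 90, counted by scintillation along with final islet content. Output as fractional outflow rate (% of islet content per min). Glibenclamide 10 µM used as KATP blocker.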

The species named for assay [5] is Rattus norvegicus. Briefly: Channel opening activity at KATP channel in Wistar rat pancreatic islets assessed as increase in rubidium outflow at 10 uM by scintillation counting. The procedure, abridged:
as §1

Active and inactive are the calls of the source. The rule behind the calls is not given here.

Regarding `CC(N/C(=N\C#N)Nc1ccncc1)C(C)(C)C` (racemic) [PINACIDIL ANHYDROUS], the EC50 in assay [1] came out at 350 nM.

Take `CS/C(=N\c1ccc(Cl)cc1)NC1CC(C)(C)Oc2ccc(Br)cc21` (stereo unspecified): the Activity in the assay filed under Rattus norvegicus [2] turned out to be 40.8%; in the assay filed under Rattus norvegicus [3], 89.4%. Further, in assay [1], the concentration giving a half-maximal response (EC50) was more than 10000 nM.

Take `CC1(C)CC(NC(=S)Nc2ccc([N+](=O)[O-])cc2)c2cc(F)ccc2O1` (stereo unspecified): the Activity in the assay listed under Rattus norvegicus [2] stood at 10.7%; in the assay listed under Rattus norvegicus [3], 74.3%. In addition, the EC50 in assay [1] is more than 3000 nM.

Turning to `CS/C(=N\c1cccc(C#N)c1)NC1CC(C)(C)Oc2ccc(Br)cc21` (stereo unspecified), the values for the Activity in the assay listed under Rattus norvegicus [2] and in the assay filed under Rattus norvegicus [3] were 37.7% and 93.7%, respectively. Also, the half-maximal effective concentration (EC50) in assay [1] was more than 30000 nM.

As to `CC1(C)CC(NC(=S)Nc2ccc([N+](=O)[O-])cc2)c2cc(Br)ccc2O1` (stereo unspecified), the Activity in the assay listed under Rattus norvegicus [2] was 13.5%; in the assay filed under Rattus norvegicus [3], 61.3%. The EC50 in assay [1] is more than 10000 nM. Besides, the outcome in the assay listed under Rattus norvegicus [4] was inactive. The outcome in the assay listed under Rattus norvegicus [5] was Active.

As for `CC1(C)CC(NC(=S)Nc2ccc(C#N)cc2)c2cc(Br)ccc2O1` (stereo unspecified), the results for the Activity in the assay filed under Rattus norvegicus [2] and in the assay filed under Rattus norvegicus [3] were 11.7% and 57.5%, respectively. The EC50 in assay [1] is more than 10000 nM.

As to `CC1(C)CC(N/C(=N/C#N)Nc2cccc(C#N)c2)c2cc(Br)ccc2O1` (stereo unspecified), the Activity in the assay filed under Rattus norvegicus [2] worked out at 45.3%; in the assay listed under Rattus norvegicus [3] it was 90.5%. The EC50 in assay [1] turned out to be 5200 nM.

Consider `CC1(C)CC(NC(=S)Nc2cccnc2)c2cc(Cl)ccc2O1` (stereo unspecified), for which, in the assay listed under Rattus norvegicus [2], the Activity is 50.2%. The half-maximal effective concentration (EC50) in assay [1] is 2800 nM.

On to `CC1(C)CC(NC(=S)Nc2cccc(C#N)c2)c2cc(Br)ccc2O1` (stereo unspecified), for which the Activity in the assay filed under Rattus norvegicus [2] worked out at 14.2%; in the assay filed under Rattus norvegicus [3], 65.5%. In addition, the EC50 in assay [1] came out at 640 nM.

Regarding `CC1(C)CC(NC(=S)Nc2ccc(C#N)cc2)c2cc(Cl)ccc2O1` (stereo unspecified), the Activity in the assay filed under Rattus norvegicus [2] came to 10.6%; in the assay filed under Rattus norvegicus [3], 47.8%. Moreover, the EC50 in assay [1] was more than 10000 nM.

On to `CC1(C)CC(NC(=S)Nc2ccsc2)c2cc(Br)ccc2O1` (stereo unspecified), for which the Activity in the assay filed under Rattus norvegicus [2] was 44%. Moreover, the EC50 in assay [1] is more than 10000 nM.

In the case of `CC1(C)CC(NC(=S)Nc2ccsc2)c2cc(Cl)ccc2O1` (stereo unspecified), the Activity in the assay listed under Rattus norvegicus [2] was 51.9%. Further, the half-maximal effective concentration (EC50) in assay [1] was more than 3000 nM.

For the compound `CC1(C)CC(NC(=S)Nc2cccc(C#N)c2)c2cc(F)ccc2O1` (stereo unspecified), the results for the Activity in the assay filed under Rattus norvegicus [2] and in the assay listed under Rattus norvegicus [3] were 16.1% and 80%, respectively. The concentration giving a half-maximal response (EC50) in assay [1] was found to be 2600 nM.

Consider `CC1(C)CC(NC(=S)Nc2cccc([N+](=O)[O-])c2)c2cc(Br)ccc2O1` (stereo unspecified), for which the values for the Activity in the assay listed under Rattus norvegicus [2] and in the assay listed under Rattus norvegicus [3] were 13.5% and 64.3%, respectively. In addition, the EC50 in assay [1] is more than 10000 nM.

In the case of `CC1(C)CC(NC(=S)Nc2cccnc2)c2cc(Br)ccc2O1` (stereo unspecified), in the assay listed under Rattus norvegicus [2], the Activity came out at 44.3%. For the same compound, in assay [1], the EC50 stood at 3700 nM.

In the case of `CC1=Nc2ccc(Cl)cc2S(=O)(=O)N1`, the Activity in the assay listed under Rattus norvegicus [2] stood at 73.9%; in the assay listed under Rattus norvegicus [3] it was 87.5%.

Regarding `CC1(C)CC(NC(=S)Nc2ccc([N+](=O)[O-])cc2)c2cc(Cl)ccc2O1` (stereo unspecified), the Activity in the assay listed under Rattus norvegicus [2] amounted to 10.3%; in the assay listed under Rattus norvegicus [3] it was 67.3%. In assay [1], the EC50 is more than 10000 nM.

`CC1(C)CC(N/C(=N/C#N)Nc2ccc(Cl)cc2)c2cc(Br)ccc2O1` (stereo unspecified): the figures for the Activity in the assay listed under Rattus norvegicus [2] and in the assay filed under Rattus norvegicus [3] were 42.7% and 95.8%, respectively. In addition, in assay [1], the EC50 was determined as 11400 nM.

`CC1(C)CC(NC(=S)Nc2ccc(C#N)cc2)c2cc(F)ccc2O1` (stereo unspecified): the Activity came to 12% in the assay filed under Rattus norvegicus [2] and 64.7% in the assay filed under Rattus norvegicus [3]. Moreover, the EC50 in assay [1] was more than 3000 nM.

In the case of `CC1(C)CC(NC(=S)Nc2cccnc2)c2cc(F)ccc2O1` (stereo unspecified), the Activity in the assay filed under Rattus norvegicus [2] worked out at 62.1%. Further, the EC50 in assay [1] worked out at 6600 nM.

In the case of `CC1(C)Oc2ccc(C#N)cc2C(N2CCCC2=O)C1O` (racemic) [CROMAKALIM], the Activity was found to be 94.4% in the assay filed under Rattus norvegicus [2] and 95.3% in the assay listed under Rattus norvegicus [3]. Also, the concentration for a half-maximal effect (EC50) in assay [1] amounted to 130 nM.

In the case of `CC1(C)CC(NC(=S)Nc2cccc([N+](=O)[O-])c2)c2cc(F)ccc2O1` (stereo unspecified), the Activity in the assay filed under Rattus norvegicus [2] was 11.5%; in the assay filed under Rattus norvegicus [3], 76.1%. For the same compound, the EC50 in assay [1] is more than 3000 nM.

Turning to `CC1(C)CC(NC(=S)Nc2cccc(C#N)c2)c2cc(Cl)ccc2O1` (stereo unspecified), the Activity in the assay listed under Rattus norvegicus [2] amounted to 15.8%; in the assay listed under Rattus norvegicus [3], 66.2%. Also, the 50% effective concentration (EC50) in assay [1] was found to be 600 nM.

On to `CC1(C)CC(NC(=S)Nc2cccc([N+](=O)[O-])c2)c2cc(Cl)ccc2O1` (stereo unspecified), for which the Activity worked out at 14.4% in the assay filed under Rattus norvegicus [2] and 64.3% in the assay listed under Rattus norvegicus [3]. For the same compound, the EC50 in assay [1] is more than 3000 nM.

Broadly, the EC50 is the midpoint of the concentration-response curve.

The values are drawn from ChEMBL document CHEMBL1152669, “New R/S-3,4-dihydro-2,2-dimethyl-2H-1-benzopyrans as K(ATP) channel openers: modulation of the 4-position” (Bioorg Med Chem, 2009).
